Reference: ChEMBL document CHEMBL3232844, “Synthesis and structure activity relationships of schweinfurthin indoles” (2014)

Columns and labels:
Assay type in all cases: functional
CCRF-CEM = test: Cytotoxicity against human CCRF-CEM cells
HL-60(TB) = test: Cytotoxicity against human HL-60(TB) cells
Outline: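 Tested within the NCI 60-cell-line screen, with GI50 as the read-out. Values are the average of two independent experiments. The lowest concentration tested was 10 nM.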

MOLT-4 = test: Cytotoxicity against human MOLT4 cells
Outline: (§1)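 Tested in a 60-cell-line human tumor panel screen; the read-out is growth inhibition, reported as GI50 for each cell line.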

SR = test: Cytotoxicity against human SR cells
Outline: (§2)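 Cell line run as part of the 60-cell-line screening panel; growth inhibition was reported as a GI50 for each line.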

A549 = test: Cytotoxicity against human A549 cells; outline: as §1
HOP-62 = test: Cytotoxicity against human HOP62 cells; outline: as §1
COLO 205 = test: Cytotoxicity against human COLO205 cells; outline: as §1
HCC 2998 = test: Cytotoxicity against human HCC2998 cells; outline: as §1
HCT-116 = test: Cytotoxicity against human HCT116 cells; outline: as §1
[1] = Cytotoxicity against human HCT15 cells; outline: as §1
HT-29 = test: Cytotoxicity against human HT-29 cells; outline: as §1
KM12 = test: Cytotoxicity against human KM12 cells; outline: as §1
SF-268 = test: Cytotoxicity against human SF268 cells; outline: as §1
SF-295 = test: Cytotoxicity against human SF295 cells; outline: as §1
SF-539 = test: Cytotoxicity against human SF539 cells; outline: as §1
SNB-19 = test: Cytotoxicity against human SNB19 cells; outline: as §1
SNB-75 = test: Cytotoxicity against human SNB75 cells; outline: as §2
U-251 = test: Cytotoxicity against human U251 cells; outline: as §2
LOX IMVI = test: Cytotoxicity against human LOXIMVI cells; outline: as §1
MDA-MB-435 = test: Cytotoxicity against human MDA-MB-435 cells; outline: as §1
NCI-H322M = test: Cytotoxicity against human NCI-H322M cells; outline: as §1
NCI-H460 = test: Cytotoxicity against human NCI-H460 cells; outline: as §1
SK-MEL-2 = test: Cytotoxicity against human SK-MEL-2 cells; outline: as §1
SK-MEL-5 = test: Cytotoxicity against human SK-MEL-5 cells; outline: as §1
[2] = Cytotoxicity against human UACC257 cells; outline: as §2
[3] = Cytotoxicity against human UACC62 cells; outline: as §2
IGROV-1 = test: Cytotoxicity against human IGROV1 cells; outline: as §1
[4] = Cytotoxicity against human OVCAR4 cells; outline: as §1
[5] = Cytotoxicity against human OVCAR5 cells; outline: as §1
[6] = Cytotoxicity against human NCI-ADR-RES cells; outline: as §1
SK-OV-3 = test: Cytotoxicity against human SKOV3 cells; outline: as §1
786-0 = test: Cytotoxicity against human 786-0 cells; outline: as §1
A498 = test: Cytotoxicity against human A498 cells; outline: as §1
ACHN = test: Cytotoxicity against human ACHN cells; outline: as §1
CAKI-1 = test: Cytotoxicity against human Caki1 cells; outline: as §1
SN12C = test: Cytotoxicity against human SN12C cells; outline: as §1
TK-10 = test: Cytotoxicity against human TK10 cells; outline: as §2
PC-3 = test: Cytotoxicity against human PC3 cells; outline: as §1
DU-145 = test: Cytotoxicity against human DU145 cells; outline: as §1
MCF7 = test: Cytotoxicity against human MCF7 cells; outline: as §1
MDA-MB-231 = test: Cytotoxicity against human MDA-MB-231 cells; outline: as §1
BT-549 = test: Cytotoxicity against human BT549 cells; outline: as §1
T47D = test: Cytotoxicity against human T47D cells; outline: as §2
[7] = read-out: pLC50 (the source's name) (converted)

CC1(C)[C@H](O)CC[C@@]2(C)Oc3c(O)cc(/C=C/c4cc(O)c5cc[nH]c5c4)cc3C[C@H]12
GI50 (CCRF-CEM): 0.219 µM
CC50 (CCRF-CEM; [7]): > 100 µM
TGI (CCRF-CEM; read-out: pTGI (converted)): 14.1 µM
GI50 (HL-60(TB)): 0.0437 µM
CC50 (HL-60(TB); [7]): > 100 µM
TGI (HL-60(TB); read-out: pTGI (converted)): 4.79 µM
GI50 (MOLT-4): 0.0437 µM
CC50 (MOLT-4; [7]): > 100 µM
TGI (MOLT-4; read-out: pTGI (converted)): 0.617 µM
GI50 (SR): 0.123 µM
CC50 (SR; [7]): > 100 µM
TGI (SR; read-out: pTGI (converted)): 21.4 µM
GI50 (A549): 1 µM
CC50 (A549; [7]): 55 µM
TGI (A549; read-out: pTGI (converted)): 8.32 µM
GI50 (HOP-62): 0.631 µM
CC50 (HOP-62; [7]): > 100 µM
TGI (HOP-62; read-out: pTGI (converted)): 7.08 µM
GI50 (COLO 205): 2.19 µM
CC50 (COLO 205; [7]): 11.7 µM
TGI (COLO 205; read-out: pTGI (converted)): 4.79 µM
GI50 (HCC 2998): 3.16 µM
CC50 (HCC 2998; [7]): 39.8 µM
TGI (HCC 2998; read-out: pTGI (converted)): 14.1 µM
GI50 (HCT-116): 0.617 µM
CC50 (HCT-116; [7]): 8.13 µM
TGI (HCT-116; read-out: pTGI (converted)): 2.45 µM
GI50 ([1]; HCT-15): 0.832 µM
CC50 ([1]; HCT-15, read-out: pLC50 (the source's name) (converted)): > 100 µM
TGI ([1]; HCT-15, read-out: pTGI (converted)): 38 µM
GI50 (HT-29): 1.17 µM
CC50 (HT-29; [7]): 45.7 µM
TGI (HT-29; read-out: pTGI (converted)): 4.17 µM
GI50 (KM12): 0.447 µM
CC50 (KM12; [7]): 7.76 µM
TGI (KM12; read-out: pTGI (converted)): 1.95 µM
GI50 (SF-268): 0.589 µM
CC50 (SF-268; [7]): 79.4 µM
TGI (SF-268; read-out: pTGI (converted)): 26.3 µM
GI50 (SF-295; read-out: GI50): 0.089 µM
GI50 (SF-295; read-out: pGI50 (converted)): 0.0891 µM
CC50 (SF-295; [7]): 3.16 µM
TGI (SF-295; read-out: pTGI (converted)): 0.427 µM
GI50 (SF-539): 0.0204 µM
CC50 (SF-539; [7]): 6.17 µM
TGI (SF-539; read-out: pTGI (converted)): 0.724 µM
GI50 (SNB-19): 1.12 µM
CC50 (SNB-19; [7]): > 100 µM
TGI (SNB-19; read-out: pTGI (converted)): 26.9 µM
GI50 (SNB-75): 0.01 µM
CC50 (SNB-75; [7]): 56.2 µM
TGI (SNB-75; read-out: pTGI (converted)): 0.851 µM
GI50 (U-251): 0.0891 µM
CC50 (U-251; [7]): > 100 µM
TGI (U-251; read-out: pTGI (converted)): 20 µM
GI50 (LOX IMVI): 0.178 µM
CC50 (LOX IMVI; [7]): 5.62 µM
TGI (LOX IMVI; read-out: pTGI (converted)): 1.58 µM
GI50 (MDA-MB-435): 0.661 µM
CC50 (MDA-MB-435; [7]): 51.3 µM
TGI (MDA-MB-435; read-out: pTGI (converted)): 9.55 µM
GI50 (NCI-H322M): 7.08 µM
CC50 (NCI-H322M; [7]): 95.5 µM
TGI (NCI-H322M; read-out: pTGI (converted)): 33.9 µM
GI50 (NCI-H460): 0.55 µM
CC50 (NCI-H460; [7]): 6.31 µM
TGI (NCI-H460; read-out: pTGI (converted)): 2.14 µM
GI50 (SK-MEL-2): 0.759 µM
CC50 (SK-MEL-2; [7]): 97.7 µM
TGI (SK-MEL-2; read-out: pTGI (converted)): 21.4 µM
GI50 (SK-MEL-5): 0.372 µM
CC50 (SK-MEL-5; [7]): 3.98 µM
TGI (SK-MEL-5; read-out: pTGI (converted)): 1.51 µM
GI50 ([2]; UACC-257): 3.8 µM
CC50 ([2]; UACC-257, read-out: pLC50 (the source's name) (converted)): 66.1 µM
TGI ([2]; UACC-257, read-out: pTGI (converted)): 16.2 µM
GI50 ([3]; UACC-62): 0.617 µM
CC50 ([3]; UACC-62, read-out: pLC50 (the source's name) (converted)): 33.9 µM
TGI ([3]; UACC-62, read-out: pTGI (converted)): 6.46 µM
GI50 (IGROV-1): 2.51 µM
CC50 (IGROV-1; [7]): 97.7 µM
TGI (IGROV-1; read-out: pTGI (converted)): 22.9 µM
GI50 ([4]; OVCAR-4): 5.01 µM
CC50 ([4]; OVCAR-4, read-out: pLC50 (the source's name) (converted)): 91.2 µM
TGI ([4]; OVCAR-4, read-out: pTGI (converted)): 42.7 µM
GI50 ([5]; OVCAR-5): 17.8 µM
CC50 ([5]; OVCAR-5, read-out: pLC50 (the source's name) (converted)): 97.7 µM
TGI ([5]; OVCAR-5, read-out: pTGI (converted)): 53.7 µM
GI50 [6]: 3.24 µM
CC50 [6, 7]: > 100 µM
TGI ([6]; read-out: pTGI (converted)): 31.6 µM
GI50 (SK-OV-3): 1.95 µM
LC50 (SK-OV-3): > 100 µM
TGI (SK-OV-3; read-out: pTGI (converted)): 18.6 µM
GI50 (786-0): 0.0457 µM
LC50 (concentration killing 50% of cells) (786-0): 12.9 µM
TGI (786-0; read-out: pTGI (converted)): 1.17 µM
GI50 (A498): 0.427 µM
CC50 (A498; [7]): 46.8 µM
TGI (A498; read-out: pTGI (converted)): 11.7 µM
GI50 (ACHN): 2.14 µM
LC50 (concentration killing 50% of cells) (ACHN): > 100 µM
TGI (ACHN; read-out: pTGI (converted)): 30.9 µM
GI50 (CAKI-1): 0.12 µM
LC50 (CAKI-1): 15.1 µM
TGI (CAKI-1; read-out: pTGI (converted)): 0.676 µM
GI50 (SN12C): 10.2 µM
LC50 (SN12C): > 100 µM
TGI (SN12C; read-out: pTGI (converted)): 63.1 µM
GI50 (TK-10): 3.55 µM
LC50 (TK-10): > 100 µM
TGI (TK-10; read-out: pTGI (converted)): 34.7 µM
GI50 (PC-3): 0.245 µM
LC50 (PC-3): 55 µM
TGI (PC-3; read-out: pTGI (converted)): 4.07 µM
GI50 (DU-145): 0.912 µM
LC50 (50% lethal concentration) (DU-145): 33.1 µM
TGI (DU-145; read-out: pTGI (converted)): 6.46 µM
GI50 (MCF7): 1.35 µM
LC50 (MCF7): > 100 µM
TGI (MCF7; read-out: pTGI (converted)): 16.2 µM
GI50 (MDA-MB-231): 1.7 µM
LC50 (MDA-MB-231): > 100 µM
TGI (MDA-MB-231; read-out: pTGI (converted)): 32.4 µM
GI50 (BT-549): 0.0214 µM
CC50 (BT-549; [7]): 57.5 µM
TGI (BT-549; read-out: pTGI (converted)): 5.37 µM
GI50 (T47D): 7.59 µM
CC50 (T47D; [7]): 83.2 µM
TGI (T47D; read-out: pTGI (converted)): 27.5 µM
